Series [1] is described as follows: Cytotoxicity against human HeLa cells after 24 to 72 hrs by MTT assay. Particulars: read-out: CD50 (the source's name). It counts as cell-based. An outline of the steps: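 HeLa (Ohio strain) monolayers in DMEM with 1% non-essential amino acids, penicillin/streptomycin and 10% FCS at 37 °C, 5% CO₂, exposed to various compound concentrations. Morphology (rounding, shrinking, detachment) was checked by light microscopy at 24, 48 and 72 h, and viability read by MTT colorimetry. CD₅₀ is the concentration reducing control absorbance by 50%.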
For orientation: Formazan colour is commonly taken as a measure of viable cells.

Series [2] deals with rhinovirus B14. Put plainly: Antiviral activity against Human rhinovirus 14 assessed as reduction in virus yield at 5 ug/ml added within 3 hrs after infection by agar plaque assay. It counts as functional, organism-based. Summed up: (§1)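 HRV14 (group A, ATCC; working stocks prepared as cellular lysates in DMEM with 2% heat-inactivated FCS). Compound was added to cells at different times, from h −1 to several hours post infection, and incubated 24–36 h at 33 °C, 3% CO₂ until cytopathic effect in controls was almost total. Monolayers were then freeze-thawed and supernatant virus titrated by plaque assay.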

The subject of series [3] is rhinovirus B14. Put plainly: Reversible antiviral activity against Human rhinovirus 14 assessed as reduction in virus yield by agar plaque assay. The class given is functional, organism-based.
Series [4] concerns rhinovirus B14. In words: Antiviral activity against Human rhinovirus 14 assessed as reduction in virus yield after 24 to 36 hrs by agar plaque assay. It counts as functional. Particulars: Rhinovirus B; read-out: ID50 (the source's name). Summed up: (§2)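 Virus-yield reduction: infected monolayers given serial dilutions of compound, incubated 24–36 h at 33 °C, 3% CO₂ until cytopathic effect in controls was almost total. Monolayers then frozen and thawed; virus in supernatant titrated by plaque assay (50% plaque reduction in Hep-2 cells). ID₅₀ is the concentration inhibiting plaque formation by 50%, from dose–response curves by linear regression.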

Series [5] has as its system rhinovirus B14. In words: Antiviral activity against Human rhinovirus 14 assessed as reduction in virus yield at 5 ug/ml added 4 to 5 hrs after infection by agar plaque assay. It counts as functional, organism-based. Summed up: as §1
For another series, the system named is rhinovirus A39. Put plainly: Antiviral activity against Human rhinovirus 39 assessed as reduction in virus yield after 24 to 36 hrs by agar plaque assay. The class given is functional. Particulars: Rhinovirus A; read-out: ID50 (the source's name). Summed up:
as §2

Series [6] in a line: Protective index, ratio of CD50 for human HeLa cells to ID50 for Human rhinovirus 39. Summed up:
(§3)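 PI = CD₅₀/ID₅₀. For CD₅₀, HeLa (Ohio strain) monolayers in DMEM with 10% fetal calf serum were exposed to a range of compound concentrations at 37 °C, 5% CO₂. Morphology was checked by light microscopy at 24, 48 and 72 h. Viability read by MTT; CD₅₀ = concentration reducing control absorbance by 50%. ID₅₀ came from the plaque-reduction virus-yield assay.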

The nature of series [7]: Protective index, ratio of CD50 for human HeLa cells to ID50 for Human rhinovirus 14. Summed up:
as §3

Data on eleven molecules can be found in ChEMBL document CHEMBL3352302, “Synthesis of new compounds with promising antiviral properties against group A and B Human Rhinoviruses” (Bioorg Med Chem, 2014).

The structures appear in SMILES notation. In brackets after ≈: the same amount, converted by molar mass. Activity calls are given as the source filed them. The rule behind the calls is not given here.

`CCOc1nc2ccc(OCCCOc3ccc(C(C)=O)cc3)cc2o1`: the CC50 in series [1] amounted to 200 µg/mL (≈ 563 µM). Further, the outcome in the series with rhinovirus B14 [2] and in the series with rhinovirus B14 [3] was Active. In addition, the IC50 was found to be 0.5 µg/mL (≈ 1.41 µM) with rhinovirus B14 [4] and 0.1 µg/mL (≈ 0.281 µM) with rhinovirus A39. The outcome with rhinovirus B14 [5] was inactive. Further, the PI in series [6] worked out at 2000; in series [7], 400.
For `CCOC(=O)c1ccc(OCCCOCCc2cc(C)no2)cc1`, the CC50 in series [1] was determined as 50 µg/mL (≈ 150 µM). Moreover, the IC50 in the series on rhinovirus B14 [4] and in the series with rhinovirus A39 was 0.07 µg/mL (≈ 0.21 µM) each time. Also, the PI in series [6] and in series [7] was 714 each time.
Consider `CC(=O)c1ccc(OCCCOCc2ccc3c(c2)OCO3)cc1`, for which the CC50 in series [1] came to 50 µg/mL (≈ 152 µM). In addition, the IC50 in the series on rhinovirus B14 [4] and in the series with rhinovirus A39 was 6 µg/mL (≈ 18.3 µM) in each case. In addition, the PI in series [6] and in series [7] was 8 each time.
In the case of `CC(=O)c1ccc(OCCCOCCc2cc(C)no2)cc1`, the CC50 in series [1] is 50 µg/mL (≈ 165 µM). Moreover, the IC50 with rhinovirus B14 [4] came out at 25 µg/mL (≈ 82.4 µM); in the series on rhinovirus A39, 6 µg/mL (≈ 19.8 µM). For the same molecule, the PI in series [6] amounted to 8; in series [7], 2.
The like results for `Cc1cc(CCOCCCOc2ccc3c(c2)OCO3)on1` were, in that order, 50 µg/mL (≈ 164 µM), 50 µg/mL (≈ 164 µM), 50 µg/mL (≈ 164 µM), 1 and 1.
On the same counts, the results for `Cc1cc(OCCCOc2ccc3c(c2)OCO3)on1` are 50 µg/mL (≈ 180 µM), 25 µg/mL (≈ 90.2 µM), 12 µg/mL (≈ 43.3 µM), 4 and 2.
Regarding `CCOC(=O)c1ccc(OCCC2CCN(c3ccc(C)nn3)CC2)cc1` [PIRODAVIR], the CC50 in series [1] was found to be 3.1 µg/mL (≈ 8.39 µM). Also, the result in the series with rhinovirus B14 [2] was Active. Further, the IC50 with rhinovirus B14 [4] was determined as 0.012 µg/mL (≈ 0.0325 µM); in the series on rhinovirus A39, 0.006 µg/mL (≈ 0.0162 µM). The result in the series with rhinovirus B14 [5] was inactive. The PI in series [6] turned out to be 516; in series [7], 258.
`CC(=O)c1ccc(OCCCOc2ccc3c(c2)OCO3)cc1`: the CC50 in series [1] was 25 µg/mL (≈ 79.5 µM). Also, the IC50 in the series on rhinovirus B14 [4] and with rhinovirus A39 was 25 µg/mL (≈ 79.5 µM) throughout. The PI in series [6] and in series [7] was 1 in each case.
As for `Fc1ccc(OCCCOc2ccc3c(c2)OCO3)cc1`, the CC50 in series [1] was 25 µg/mL (≈ 86.1 µM). For the same molecule, the IC50 with rhinovirus B14 [4] and in the series with rhinovirus A39 was 25 µg/mL (≈ 86.1 µM) throughout. Moreover, the PI in series [6] and in series [7] was 1 in each case.
As for `CCOc1nc2ccc(OCCCOc3ccc(C#N)cc3)cc2o1`, in series [1], the CC50 was found to be 50 µg/mL (≈ 148 µM). Further, the IC50 with rhinovirus B14 [4] stood at 25 µg/mL (≈ 73.9 µM); in the series with rhinovirus A39, 1.5 µg/mL (≈ 4.43 µM). The PI amounted to 33 in series [6] and 2 in series [7].
On the same counts, the results for `CCOc1nc2ccc(OCCCOc3ccc4c(c3)OCO4)cc2o1` are 200 µg/mL (≈ 560 µM), 25 µg/mL (≈ 70 µM), 12 µg/mL (≈ 33.6 µM), 16 and 8.
